ChEMBL document CHEMBL2331160, “Trimeric hemibastadin congener from the marine sponge Ianthella basta” (J Nat Prod, 2013)
Active and inactive are the calls of the source. The calls are words filed in the database; no cut-off is given here.

What was measured:
[1] = biological target: T1, Receptor-type tyrosine-protein kinase FLT3 (Homo sapiens, UniProt P36888); experiment: Inhibition of FLT3 (unknown origin)
T1 sequence (P36888 whole entry): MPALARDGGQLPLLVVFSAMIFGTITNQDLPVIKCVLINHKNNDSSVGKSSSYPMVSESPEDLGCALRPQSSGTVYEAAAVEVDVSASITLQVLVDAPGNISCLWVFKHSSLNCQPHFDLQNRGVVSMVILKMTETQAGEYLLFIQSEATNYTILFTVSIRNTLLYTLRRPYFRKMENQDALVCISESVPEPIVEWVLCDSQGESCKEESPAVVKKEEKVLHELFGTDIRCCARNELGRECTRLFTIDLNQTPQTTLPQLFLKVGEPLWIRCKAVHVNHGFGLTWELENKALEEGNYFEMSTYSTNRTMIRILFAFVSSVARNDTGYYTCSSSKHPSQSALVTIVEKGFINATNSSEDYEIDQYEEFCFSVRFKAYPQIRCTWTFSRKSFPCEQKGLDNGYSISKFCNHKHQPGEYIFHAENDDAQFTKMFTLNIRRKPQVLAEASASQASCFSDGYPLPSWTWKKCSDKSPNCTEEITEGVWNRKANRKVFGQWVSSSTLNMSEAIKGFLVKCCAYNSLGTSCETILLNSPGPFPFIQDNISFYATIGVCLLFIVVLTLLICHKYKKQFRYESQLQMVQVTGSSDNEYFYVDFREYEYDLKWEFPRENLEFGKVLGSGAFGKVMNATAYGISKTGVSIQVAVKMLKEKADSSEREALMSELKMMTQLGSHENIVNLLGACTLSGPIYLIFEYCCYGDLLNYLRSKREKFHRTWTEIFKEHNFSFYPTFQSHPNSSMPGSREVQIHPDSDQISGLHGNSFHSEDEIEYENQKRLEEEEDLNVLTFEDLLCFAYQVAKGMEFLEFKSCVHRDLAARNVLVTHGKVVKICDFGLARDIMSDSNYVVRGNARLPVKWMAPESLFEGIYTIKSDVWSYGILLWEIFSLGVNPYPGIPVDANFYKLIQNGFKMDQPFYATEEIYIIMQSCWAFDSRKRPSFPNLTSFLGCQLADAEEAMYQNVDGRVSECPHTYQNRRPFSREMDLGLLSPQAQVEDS
Method in brief: (§1)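 Biochemical (cell-free) assay using a panel of 24 protein kinases. The read-out was the IC50.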

[2] = biological target: Receptor tyrosine-protein kinase erbB-2 (Homo sapiens, UniProt P04626); experiment: Inhibition of ERBB2 (unknown origin)
Method in brief: (§2)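 Biochemical (cell-free) assay within a panel of 24 protein kinases. Results reported as IC50 values. Procedure as described in earlier work.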

[3] = biological target: Epidermal growth factor receptor (Homo sapiens, UniProt P00533); experiment: Inhibition of EGFR (unknown origin); method in brief: as §2
[4] = biological target: Mitogen-activated protein kinase kinase kinase 8 (Homo sapiens, UniProt P41279); experiment: Inhibition of COT (unknown origin); method in brief: as §1
[5] = biological target: Cyclin-dependent kinase 4/cyclin D1 (Homo sapiens, UniProt P11802); experiment: Inhibition of CDK4/cyclin-D1 (unknown origin); assay type: protein-complex assay; method in brief: as §2
[6] = biological target: Aurora kinase B (Homo sapiens, UniProt Q96GD4); experiment: Inhibition of aurora-B (unknown origin); method in brief: as §2
[7] = biological target: T2, Aurora kinase A (Homo sapiens, UniProt O14965); experiment: Inhibition of aurora-A (unknown origin); method in brief: as §2
T2 sequence (O14965 whole entry): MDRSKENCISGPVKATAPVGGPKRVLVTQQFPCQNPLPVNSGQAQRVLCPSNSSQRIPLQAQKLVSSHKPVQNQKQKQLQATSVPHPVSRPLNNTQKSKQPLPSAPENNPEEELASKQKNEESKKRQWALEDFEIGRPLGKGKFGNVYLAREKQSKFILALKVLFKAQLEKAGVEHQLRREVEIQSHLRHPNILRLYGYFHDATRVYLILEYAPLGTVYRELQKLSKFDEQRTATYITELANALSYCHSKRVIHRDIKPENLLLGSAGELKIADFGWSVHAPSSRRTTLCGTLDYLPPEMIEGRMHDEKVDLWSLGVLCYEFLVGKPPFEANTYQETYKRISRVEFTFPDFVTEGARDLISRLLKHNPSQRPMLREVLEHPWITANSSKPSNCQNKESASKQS

[8] = tested on: L5178Y; experiment: Cytotoxicity against mouse L5178Y cells assessed as inhibition of cell proliferation by MTT assay; assay type: functional, cell-based
[9] = biological target: Focal adhesion kinase 1 (Homo sapiens, UniProt Q05397); experiment: Inhibition of FAK (unknown origin); method in brief: as §2
[10] = biological target: Insulin receptor (Homo sapiens, UniProt P06213); experiment: Inhibition of INSR (unknown origin); method in brief: as §2
[11] = biological target: Ephrin type-B receptor 4 (Homo sapiens, UniProt P54760); experiment: Inhibition of EPHB4 (unknown origin); method in brief: as §2
[12] = biological target: Cyclin-dependent kinase 2/cyclin A (Homo sapiens, UniProt P24941); experiment: Inhibition of CDK2/cyclin-A (unknown origin); assay type: protein-complex assay; method in brief: as §2
[13] = biological target: Serine/threonine-protein kinase B-raf (Homo sapiens, UniProt P15056, V600E); experiment: Inhibition of B-RAF V600E mutant (unknown origin); method in brief: as §2
[14] = biological target: T3, NUAK family SNF1-like kinase 1 (Homo sapiens, UniProt O60285); experiment: Inhibition of ARK5 (unknown origin); method in brief: as §2
T3 sequence (O60285 whole entry): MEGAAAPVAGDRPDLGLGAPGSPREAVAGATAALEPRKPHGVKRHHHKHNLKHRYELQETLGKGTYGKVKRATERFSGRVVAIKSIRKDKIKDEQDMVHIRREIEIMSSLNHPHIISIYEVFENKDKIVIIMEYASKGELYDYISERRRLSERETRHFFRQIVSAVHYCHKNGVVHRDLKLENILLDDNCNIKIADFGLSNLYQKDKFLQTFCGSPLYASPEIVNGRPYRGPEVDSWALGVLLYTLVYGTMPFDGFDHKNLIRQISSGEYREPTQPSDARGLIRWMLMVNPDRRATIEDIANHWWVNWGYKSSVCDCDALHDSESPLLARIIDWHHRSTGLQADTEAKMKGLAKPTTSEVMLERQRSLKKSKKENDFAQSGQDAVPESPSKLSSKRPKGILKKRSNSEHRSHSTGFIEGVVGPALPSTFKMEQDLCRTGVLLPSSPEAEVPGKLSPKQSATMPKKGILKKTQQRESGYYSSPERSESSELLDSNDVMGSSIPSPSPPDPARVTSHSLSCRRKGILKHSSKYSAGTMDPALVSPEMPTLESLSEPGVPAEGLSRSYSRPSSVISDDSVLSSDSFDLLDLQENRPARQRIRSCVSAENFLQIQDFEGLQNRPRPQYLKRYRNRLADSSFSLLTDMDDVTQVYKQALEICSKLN

[15] = biological target: Vascular endothelial growth factor receptor 2 (Homo sapiens, UniProt P35968); experiment: Inhibition of VEGFR2 (unknown origin); method in brief: as §2
[16] = biological target: Vascular endothelial growth factor receptor 3 (Homo sapiens, UniProt P35916); experiment: Inhibition of VEGFR3 (unknown origin); method in brief: as §2
[17] = biological target: Angiopoietin-1 receptor (Homo sapiens, UniProt Q02763); experiment: Inhibition of TIE2 (unknown origin); method in brief: as §2
[18] = biological target: Proto-oncogene tyrosine-protein kinase Src (Homo sapiens, UniProt P12931); experiment: Inhibition of SRC (unknown origin); method in brief: as §2
[19] = biological target: T4, Serine/threonine-protein kinase PLK4 (Homo sapiens, UniProt O00444); experiment: Inhibition of SAK (unknown origin); method in brief: as §2
T4 sequence (O00444 whole entry): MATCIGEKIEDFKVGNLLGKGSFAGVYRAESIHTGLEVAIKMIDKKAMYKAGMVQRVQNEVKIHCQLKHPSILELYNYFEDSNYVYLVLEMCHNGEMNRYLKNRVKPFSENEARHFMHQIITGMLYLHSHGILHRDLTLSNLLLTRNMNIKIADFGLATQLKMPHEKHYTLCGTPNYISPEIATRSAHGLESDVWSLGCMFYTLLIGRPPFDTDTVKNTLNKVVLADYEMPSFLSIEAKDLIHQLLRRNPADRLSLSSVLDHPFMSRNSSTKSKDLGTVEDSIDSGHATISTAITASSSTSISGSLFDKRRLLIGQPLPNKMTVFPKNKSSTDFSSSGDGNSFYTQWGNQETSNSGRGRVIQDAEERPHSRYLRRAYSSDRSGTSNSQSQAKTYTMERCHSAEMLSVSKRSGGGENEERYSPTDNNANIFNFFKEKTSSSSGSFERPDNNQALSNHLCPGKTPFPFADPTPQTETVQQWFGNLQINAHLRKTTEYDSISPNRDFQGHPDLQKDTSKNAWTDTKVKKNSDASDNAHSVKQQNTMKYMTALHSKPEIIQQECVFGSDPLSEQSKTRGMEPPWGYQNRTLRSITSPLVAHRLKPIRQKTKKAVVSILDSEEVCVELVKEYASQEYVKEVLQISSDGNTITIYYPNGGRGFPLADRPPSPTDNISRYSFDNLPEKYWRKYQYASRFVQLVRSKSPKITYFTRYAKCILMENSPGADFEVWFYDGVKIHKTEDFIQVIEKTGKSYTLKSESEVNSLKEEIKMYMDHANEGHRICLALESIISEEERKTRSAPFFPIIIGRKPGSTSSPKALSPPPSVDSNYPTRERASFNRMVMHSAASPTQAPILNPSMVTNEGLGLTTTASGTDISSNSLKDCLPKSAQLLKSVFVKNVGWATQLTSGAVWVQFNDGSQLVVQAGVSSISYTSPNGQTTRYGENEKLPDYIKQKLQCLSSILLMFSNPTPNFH

[20] = biological target: Serine/threonine-protein kinase PLK1 (Homo sapiens, UniProt P53350); experiment: Inhibition of PLK1 (unknown origin); method in brief: as §2
[21] = biological target: Platelet-derived growth factor receptor beta (Homo sapiens, UniProt P09619); experiment: Inhibition of PDGFR-beta (unknown origin)
[22] = biological target: Hepatocyte growth factor receptor (Homo sapiens, UniProt P08581); experiment: Inhibition of MET (unknown origin); method in brief: as §2
[23] = biological target: Insulin-like growth factor 1 receptor (Homo sapiens, UniProt P08069); experiment: Inhibition of IGF1R (unknown origin); method in brief: as §2

Chain of Cyclin-dependent kinase 4/cyclin D1 (P11802 whole entry): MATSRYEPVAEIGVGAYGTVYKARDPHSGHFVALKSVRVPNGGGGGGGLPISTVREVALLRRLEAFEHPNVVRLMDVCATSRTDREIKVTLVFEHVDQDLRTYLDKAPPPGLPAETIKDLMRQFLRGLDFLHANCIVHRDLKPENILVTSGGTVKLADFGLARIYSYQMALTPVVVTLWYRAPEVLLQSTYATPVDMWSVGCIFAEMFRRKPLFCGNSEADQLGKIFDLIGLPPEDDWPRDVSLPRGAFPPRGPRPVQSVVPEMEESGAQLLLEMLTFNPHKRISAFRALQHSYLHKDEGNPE
Chain of Cyclin-dependent kinase 4/cyclin D1 (P24385 whole entry, further chain): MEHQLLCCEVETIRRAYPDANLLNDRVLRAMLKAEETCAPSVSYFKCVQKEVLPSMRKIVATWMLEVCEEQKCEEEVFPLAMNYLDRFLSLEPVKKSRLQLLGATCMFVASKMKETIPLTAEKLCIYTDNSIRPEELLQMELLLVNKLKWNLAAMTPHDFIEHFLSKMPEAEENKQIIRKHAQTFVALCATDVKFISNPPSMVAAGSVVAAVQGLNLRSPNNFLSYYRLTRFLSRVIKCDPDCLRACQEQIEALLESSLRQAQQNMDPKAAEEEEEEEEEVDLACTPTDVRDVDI
Chain of Receptor tyrosine-protein kinase erbB-2 (P04626 whole entry): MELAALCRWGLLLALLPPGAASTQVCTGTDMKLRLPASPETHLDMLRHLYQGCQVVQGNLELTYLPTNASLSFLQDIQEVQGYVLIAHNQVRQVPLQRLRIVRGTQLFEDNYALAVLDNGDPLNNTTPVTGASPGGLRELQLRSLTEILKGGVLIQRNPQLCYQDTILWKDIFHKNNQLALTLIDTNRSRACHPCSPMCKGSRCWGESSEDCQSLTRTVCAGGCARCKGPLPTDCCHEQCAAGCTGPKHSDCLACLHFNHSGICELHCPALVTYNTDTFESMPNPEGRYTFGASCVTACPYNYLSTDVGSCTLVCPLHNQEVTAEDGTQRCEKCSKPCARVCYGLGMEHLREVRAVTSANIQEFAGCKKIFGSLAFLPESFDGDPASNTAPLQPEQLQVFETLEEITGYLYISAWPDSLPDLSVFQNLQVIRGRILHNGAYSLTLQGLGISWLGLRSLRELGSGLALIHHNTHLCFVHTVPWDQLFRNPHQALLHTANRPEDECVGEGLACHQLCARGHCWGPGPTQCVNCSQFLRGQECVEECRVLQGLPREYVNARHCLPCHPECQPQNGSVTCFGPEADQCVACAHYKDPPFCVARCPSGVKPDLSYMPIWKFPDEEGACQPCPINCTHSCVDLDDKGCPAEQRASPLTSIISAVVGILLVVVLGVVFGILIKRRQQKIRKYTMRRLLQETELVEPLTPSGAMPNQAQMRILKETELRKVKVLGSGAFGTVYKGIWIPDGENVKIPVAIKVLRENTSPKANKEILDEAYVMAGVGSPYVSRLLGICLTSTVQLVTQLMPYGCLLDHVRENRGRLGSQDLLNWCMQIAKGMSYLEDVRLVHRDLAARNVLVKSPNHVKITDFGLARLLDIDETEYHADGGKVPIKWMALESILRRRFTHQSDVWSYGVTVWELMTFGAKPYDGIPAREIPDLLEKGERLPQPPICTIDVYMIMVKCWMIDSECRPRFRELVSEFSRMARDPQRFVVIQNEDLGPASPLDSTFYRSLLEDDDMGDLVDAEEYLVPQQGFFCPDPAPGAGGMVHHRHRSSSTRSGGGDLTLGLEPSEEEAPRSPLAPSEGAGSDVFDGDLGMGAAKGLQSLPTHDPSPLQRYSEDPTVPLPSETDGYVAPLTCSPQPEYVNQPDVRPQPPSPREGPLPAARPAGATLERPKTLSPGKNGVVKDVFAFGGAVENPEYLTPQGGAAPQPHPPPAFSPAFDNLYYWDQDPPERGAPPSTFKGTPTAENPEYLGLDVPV
Chain of Epidermal growth factor receptor (P00533 whole entry): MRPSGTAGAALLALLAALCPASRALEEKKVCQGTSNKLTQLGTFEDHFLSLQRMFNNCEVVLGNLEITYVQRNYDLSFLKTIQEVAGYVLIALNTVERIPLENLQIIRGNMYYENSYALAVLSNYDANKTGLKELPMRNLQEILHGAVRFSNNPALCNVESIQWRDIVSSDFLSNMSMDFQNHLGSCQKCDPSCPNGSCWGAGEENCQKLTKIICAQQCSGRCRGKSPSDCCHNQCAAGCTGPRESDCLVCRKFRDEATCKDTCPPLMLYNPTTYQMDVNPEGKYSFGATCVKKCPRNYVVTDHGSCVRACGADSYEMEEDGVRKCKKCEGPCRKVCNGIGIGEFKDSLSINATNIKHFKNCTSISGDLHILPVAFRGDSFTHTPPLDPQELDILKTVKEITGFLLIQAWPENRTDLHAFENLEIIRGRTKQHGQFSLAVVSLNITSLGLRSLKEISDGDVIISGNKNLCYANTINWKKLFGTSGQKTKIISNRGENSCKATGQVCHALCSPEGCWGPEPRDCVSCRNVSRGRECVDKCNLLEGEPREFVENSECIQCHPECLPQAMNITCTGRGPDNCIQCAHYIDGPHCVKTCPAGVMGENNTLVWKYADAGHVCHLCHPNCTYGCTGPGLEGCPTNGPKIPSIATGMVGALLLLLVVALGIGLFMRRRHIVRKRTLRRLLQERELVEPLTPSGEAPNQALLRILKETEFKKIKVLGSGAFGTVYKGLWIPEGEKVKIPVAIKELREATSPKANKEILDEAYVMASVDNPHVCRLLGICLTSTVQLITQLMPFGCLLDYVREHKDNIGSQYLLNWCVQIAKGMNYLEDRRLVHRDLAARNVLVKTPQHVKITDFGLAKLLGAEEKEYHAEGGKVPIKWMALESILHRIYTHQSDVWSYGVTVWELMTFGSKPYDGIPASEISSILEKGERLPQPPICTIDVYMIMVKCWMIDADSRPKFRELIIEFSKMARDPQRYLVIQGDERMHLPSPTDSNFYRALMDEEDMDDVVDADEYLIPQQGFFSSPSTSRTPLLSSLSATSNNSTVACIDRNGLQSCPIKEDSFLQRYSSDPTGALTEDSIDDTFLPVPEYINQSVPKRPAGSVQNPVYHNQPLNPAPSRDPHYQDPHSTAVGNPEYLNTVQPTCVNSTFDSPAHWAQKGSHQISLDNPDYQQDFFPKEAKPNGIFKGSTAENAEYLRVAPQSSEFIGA
Chain of Aurora kinase B (Q96GD4 whole entry): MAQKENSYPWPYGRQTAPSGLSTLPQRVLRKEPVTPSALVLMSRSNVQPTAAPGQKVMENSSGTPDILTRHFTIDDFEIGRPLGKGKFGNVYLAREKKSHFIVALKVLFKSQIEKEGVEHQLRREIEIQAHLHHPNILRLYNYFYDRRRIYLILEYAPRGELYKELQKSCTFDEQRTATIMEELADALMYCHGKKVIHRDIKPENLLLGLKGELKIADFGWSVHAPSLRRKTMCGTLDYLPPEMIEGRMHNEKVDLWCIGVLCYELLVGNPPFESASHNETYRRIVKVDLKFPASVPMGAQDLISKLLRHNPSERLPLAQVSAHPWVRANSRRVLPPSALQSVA
Chain of Mitogen-activated protein kinase kinase kinase 8 (P41279 whole entry): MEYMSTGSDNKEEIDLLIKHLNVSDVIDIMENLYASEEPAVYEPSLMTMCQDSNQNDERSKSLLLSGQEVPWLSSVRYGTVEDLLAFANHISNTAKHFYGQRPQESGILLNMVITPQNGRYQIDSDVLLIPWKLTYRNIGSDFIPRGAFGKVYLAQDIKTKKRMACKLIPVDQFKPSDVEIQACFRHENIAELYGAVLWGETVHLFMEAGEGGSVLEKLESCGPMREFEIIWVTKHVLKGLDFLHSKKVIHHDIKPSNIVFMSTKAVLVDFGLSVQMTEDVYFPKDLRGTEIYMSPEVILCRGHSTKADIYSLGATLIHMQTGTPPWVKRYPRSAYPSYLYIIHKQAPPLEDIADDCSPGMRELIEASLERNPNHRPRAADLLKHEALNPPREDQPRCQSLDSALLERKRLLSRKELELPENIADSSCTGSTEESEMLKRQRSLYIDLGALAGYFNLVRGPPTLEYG
Chain of Serine/threonine-protein kinase PLK1 (P53350 whole entry): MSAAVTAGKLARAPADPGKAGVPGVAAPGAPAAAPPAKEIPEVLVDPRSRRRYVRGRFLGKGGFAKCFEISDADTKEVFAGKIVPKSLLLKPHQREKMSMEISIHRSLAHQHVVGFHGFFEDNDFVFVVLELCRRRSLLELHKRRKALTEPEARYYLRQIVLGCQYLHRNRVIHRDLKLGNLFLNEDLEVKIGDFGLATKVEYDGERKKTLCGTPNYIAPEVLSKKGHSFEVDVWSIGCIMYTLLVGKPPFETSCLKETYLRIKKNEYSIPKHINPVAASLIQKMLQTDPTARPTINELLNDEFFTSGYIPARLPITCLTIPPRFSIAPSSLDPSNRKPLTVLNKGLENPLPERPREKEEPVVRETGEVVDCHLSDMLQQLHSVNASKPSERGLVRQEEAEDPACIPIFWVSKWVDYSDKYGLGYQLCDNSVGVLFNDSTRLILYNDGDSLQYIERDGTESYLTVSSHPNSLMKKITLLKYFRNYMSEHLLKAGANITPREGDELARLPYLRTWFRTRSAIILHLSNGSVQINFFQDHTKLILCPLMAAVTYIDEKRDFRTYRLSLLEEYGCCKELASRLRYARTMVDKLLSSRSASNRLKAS
Chain of Proto-oncogene tyrosine-protein kinase Src (P12931 2-536 limits assumed): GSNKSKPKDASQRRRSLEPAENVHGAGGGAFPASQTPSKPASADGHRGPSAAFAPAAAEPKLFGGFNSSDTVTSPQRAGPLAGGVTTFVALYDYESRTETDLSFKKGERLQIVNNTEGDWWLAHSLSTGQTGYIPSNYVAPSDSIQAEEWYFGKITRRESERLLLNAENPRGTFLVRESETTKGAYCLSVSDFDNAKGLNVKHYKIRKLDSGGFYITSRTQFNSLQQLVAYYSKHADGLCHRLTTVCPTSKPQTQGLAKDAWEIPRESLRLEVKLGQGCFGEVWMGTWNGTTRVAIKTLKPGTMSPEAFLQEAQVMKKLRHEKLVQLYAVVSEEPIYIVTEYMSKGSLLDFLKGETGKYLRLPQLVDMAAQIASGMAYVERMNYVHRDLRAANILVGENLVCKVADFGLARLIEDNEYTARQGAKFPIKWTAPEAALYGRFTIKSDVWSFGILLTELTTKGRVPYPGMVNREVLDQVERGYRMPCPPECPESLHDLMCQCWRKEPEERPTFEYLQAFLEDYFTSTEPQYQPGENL

SMILES | IC50 [1] | IC50 [2] | IC50 [3] | IC50 [4] | IC50 [5] | IC50 [6] | IC50 [7] | IC50 [8] | also measured
O=C1NCCc2cc(Br)c(O)c(c2)Oc2c(Br)cc(cc2Br)CCNC(=O)/C(=N/O)Cc2cc(Br)c(O)c(c2)Oc2c(Br)cc(cc2Br)C/C1=N\O [BASTADIN 6] | 5.3 µM | 7 µM | 2 µM | 4.8 µM | 3.6 µM | 2.9 µM | 1.7 µM | 1.5 µM | 
O=C1NCCc2ccc(O)c(c2)Oc2c(Br)cc(cc2Br)CCNC(=O)/C(=N/O)Cc2cc(Br)c(O)c(c2)Oc2c(Br)cc(cc2Br)C/C1=N\O [BASTADIN 16] |  | 4.5 µM | 2.9 µM |  | 4 µM | 1.6 µM | 1.3 µM | 1.9 µM | 
O=C(NCCc1ccc(O)c(Br)c1)/C(Cc1cc(Br)c(O)c(Oc2ccc(CCNC(=O)/C(Cc3cc(Br)c(O)c(-c4cc(C/C(=N\O)C(=O)NCCc5ccc(O)c(Br)c5)cc(Br)c4O)c3)=N/O)cc2Br)c1)=N/O [SESQUIBASTADIN 1] | 1.4 µM | 2.1 µM | 0.6 µM | 1.3 µM | 1.4 µM | 2.3 µM | 2.6 µM |  | IC50 [9]: 3.5 µM; IC50 [10]: 1.4 µM; IC50 [11]: 3.4 µM; IC50 [12]: 6.5 µM; IC50 [13]: 1.7 µM; IC50 [14]: 1.7 µM; inhibition [8]: inactive; IC50 [15]: 0.6 µM; IC50 [16]: 1.6 µM; IC50 [17]: 0.6 µM; IC50 [18]: 0.7 µM; IC50 [19]: 0.7 µM; IC50 [20]: 6.4 µM; IC50 [21]: 4 µM; IC50 [22]: 0.8 µM; IC50 [23]: 1 µM
